Screens from PubChem BioAssay.
KCNK9 inh: KCNK9 potassium channel inhibitors, primary screen, HEK293 cells, thallium flux | FluxOR thallium flux fluorescence; stronger effect = lower value | B-score at 10 µM | actives 1.2% (n = 310,000) | AID 488922, 2010;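 active = ratio B-score over 3 SD below the library mean, with starting fluorescence within 5 SD of its mean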;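 also: negative B-score means less thallium flux so channel inhibition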
KCNQ1 act: potentiators or activators of KCNQ1 channel, primary screen, cell-based, thallium flux, high-throughput; actives 0.35% (n = 310,000); CHO-K1 KCNQ1, thallium flux FluxOR fluorescence; stronger effect = higher value; B-score at 10 µM; Potassium voltage-gated channel subfamily KQT member 1 (Homo sapiens), P51787;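 active = fluorescence ratio B-score, a plate-corrected score, at least three library SD, with initial intensity B-score within 5 SD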
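Material: CHO-K1 cells stably expressing KCNQ1. Medium: assay buffer for compound exposure, DMSO matched across wells. Reagent: K+/Tl+ depolarizing stimulus. Compound dosing: single-concentration screen. Times: 37 °C overnight plating, 90-min dark dye load, 20-min compound pretreatment. Technique: FluxOR Tl+ flux fluorescence.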
Kir21 block: inhibitors of mouse Kir2.1 inward-rectifier potassium channel; HEK293-Kir2.1, FluxOR thallium flux fluorescence; stronger effect = lower value; B-score at 10 µM; actives 0.85% (n = 310,000);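 active = fluorescence ratio B-score at or below minus 3 SD of library scores, with starting-brightness B-score within 2 SD, cut at about -4.2 in these data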;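 also: channel flux triggered by added potassium and thallium sulfate stimulus; B-score of peak minus minimum fluorescence over baseline after thallium stimulus; more negative B-score means stronger Kir2.1 block with less thallium influx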
KCNQ1 inh: inhibitors of human KCNQ1 channel, primary screen, cell-based, thallium flux, high-throughput | CHO-K1 KCNQ1, FluxOR thallium flux fluorescence; stronger effect = higher value | B-score at 10 µM | actives 1.3% (n = 310,000) | AID 2642, 2010;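 active = compounds whose thallium flux B-score, printed positive for inhibition, exceeds three library SD while starting fluorescence stays within three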;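 also: channel opened by potassium depolarization with thallium stimulus after 20 min compound exposure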
hERG rescue: hERG rescue from dofetilide block, primary screen, cell-based, CHO-hERG, FluxOR thallium flux, dofetilide IC70 | actives 0.51% (n = 310,000) | activation (rescue from dofetilide block), less the hit threshold, % at 10 µM | Voltage-gated inwardly rectifying potassium channel KCNH2 (Homo sapiens), Q12809 | dofetilide IC70 present;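 active = activation above the mean of controls blocked by dofetilide plus 5 SD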;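 also: thallium influx through hERG after potassium depolarization seen as dye fluorescence rise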
KCNK3 inh: human KCNK3 channel inhibitors, primary screen, CHO cells, FluxOR thallium flux, B-score | FluxOR fluorescence; stronger effect = lower value | B-score at 10 µM | actives 0.84% (n = 340,000);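 active = B-score under library mean minus 4 SD, starting fluorescence ratio at most library mean plus 5 SD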;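 also: more negative B-score means stronger inhibition of thallium flux through KCNK3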
Target sequence (O14649 whole entry, looked up): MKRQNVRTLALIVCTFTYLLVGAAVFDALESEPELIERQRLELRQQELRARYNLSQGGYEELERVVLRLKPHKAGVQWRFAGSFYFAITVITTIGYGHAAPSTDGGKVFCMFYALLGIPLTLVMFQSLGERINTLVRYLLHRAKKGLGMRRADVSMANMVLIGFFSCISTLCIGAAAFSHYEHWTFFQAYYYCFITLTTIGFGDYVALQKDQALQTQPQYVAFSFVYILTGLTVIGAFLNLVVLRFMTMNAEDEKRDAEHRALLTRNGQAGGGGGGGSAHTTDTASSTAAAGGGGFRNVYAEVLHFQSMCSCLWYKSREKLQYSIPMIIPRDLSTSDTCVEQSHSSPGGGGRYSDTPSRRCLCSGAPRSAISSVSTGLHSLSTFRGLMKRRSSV
KCNK9 block conf: KCNK9 potassium channel inhibitors, confirmation, HEK293 cells, thallium flux, duplicate; shares compounds with KCNK9 inh; FluxOR thallium flux fluorescence; inhibition, % at 10 µM; actives 43% (n = 4,900); AID 492992, 2010;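 active = thallium signal inhibited by more than 5 SD of the compound-free buffer control wells, on both duplicate plates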;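 also: 0% = assay buffer control wells without compound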
Kir21 sel: mouse Kir2.1 channel inhibition, confirmation, selectivity assay for KCNK9 modulator project, cell-based, HEK293, thallium flux. shares compounds with KCNK9 inh. actives 4% (n = 4,900). inhibition, % at 10 µM. Kir2.1 cells, FluxOR thallium flux fluorescence;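 active = thallium signal drop more than 5 SD beyond the mean of the no-compound control wells, seen in both duplicate plates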;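 also: signal is fluorescence rise after thallium addition divided by baseline fluorescence; plate controls were assay buffer only for no effect and full block by chlorpromazine control for full effect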
HEK293 Tl ctr: thallium flux in non-induced HEK293 cells, confirmation, counter-screen for KCNK9 inhibitor project, cell-based, second counter screen, non-induced KCNK9-HEK293; shares compounds with KCNK9 inh; FluxOR thallium flux; inhibition, % at 10 µM; actives 40% (n = 4,900);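 active = thallium signal drop beyond 5 SD of the untreated control mean, on both duplicate plates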;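 also: plate controls were buffer only IC0 wells for no effect and SID17386958 at its maximal inhibitory level for full effect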
The depositor's hits bear a star; i = inactive; nt = no result shown. This is a sample that favours compounds with a hit; in the whole collection about 3.7% have one here.

SMILES | KCNK9 inh | KCNQ1 act | Kir21 block | KCNQ1 inh | hERG rescue | KCNK3 inh | KCNK9 block conf | Kir21 sel | HEK293 Tl ctr
O=C(COC(=O)c1ccc(O)cc1)Nc1ncc(Cl)cc1Cl | i | i | 1.71 | i | -10.7 | i | nt | nt | nt
C=CCCC1(C)C(=O)N(c2ccccc2)c2ccccc21 (stereo unspecified) | -8.9* | i | -6* | i | -8.0 | i | 42.5%* | i | 39.0%*
CCN(C[C@H]1N[C@@](Cc2ccccc2)(C(=O)OC)[C@H]2C(=O)N(C)C(=O)[C@@H]12)C(=O)COC | nt | nt | nt | nt | nt | i | nt | nt | nt
Cc1ccc(CSCC(=O)Nc2ccccc2C(=O)O)cc1 | i | i | 1.28 | i | -4.9 | i | nt | nt | nt
Cc1cccc(CN2C(=O)[C@@H]3Cc4c([nH]c5ccccc45)C(C)(C)N3C2=O)c1 | i | i | -0.34 | i | -7.6 | i | i | i | i
Cn1c(N)c(C(=O)COC(=O)/C=C/c2ccc(Cl)c(Cl)c2)c(=O)n(C)c1=O | nt | nt | nt | nt | nt | i | nt | nt | nt
O=C(NC1CCCc2ccccc21)C(Cc1ccccc1)NS(=O)(=O)c1cccs1 (stereo unspecified) | i | i | -0.27 | i | -8.8 | i | nt | nt | nt
Cc1ccc(C)c(N2CCN(C(=O)c3cc(S(=O)(=O)N4CCOCC4)ccc3F)CC2)c1 | i | i | 0.02 | i | -0.8 | i | i | i | i
Cc1cc(C)cc(SCc2noc(C(=O)NCC3CC3)c2C(=O)NCC2CC2)c1 | i | i | -0.88 | i | -6.0 | nt | i | i | i
Cc1ccc(CON=C2CCN(c3ncc(C(F)(F)F)cc3Cl)CC2)cc1 | i | i | -2.68 | i | -9.2 | i | i | i | i
COCCNC(=O)c1onc(CSc2cc(C)cc(C)c2)c1C(=O)O | i | i | -0.81 | i | -6.8 | i | nt | nt | nt
COc1ccc(C(=O)N2CCCC(Nc3ccc(C(C)C)cc3)C2)c(OC)n1 (stereo unspecified) | i | i | -0.25 | i | -11.8 | i | i | i | i
CCOC(=O)c1n[nH]n2c1nc(=O)c1ccccc12 | i | i | 0.63 | i | -8.6 | i | nt | nt | nt
CCCS(=O)(=O)c1cscc1NC(=O)c1c(-c2c(F)cccc2Cl)noc1C | i | i | 0.29 | i | -9.9 | i | nt | nt | nt
COc1ccc2[nH]c(-c3ccccc3)cc2c1 | i | i | -1.62 | i | -2.1 | i | nt | nt | nt
CCc1cccc(CC)c1NC(=O)COC(=O)c1cccc(S(=O)(=O)N2CCc3ccccc3C2)c1 | -9.11* | i | -2.57 | i | -7.2 | i | 56.5%* | i | 34.0%*
O=C(CCCOc1cccc(Br)c1)NC1CCC(O)CC1 (stereo unspecified) | i | i | 0.08 | i | -7.2 | i | nt | nt | nt
Cc1nc2nc(NC(=O)c3ccco3)nn2c(C)c1Cl | i | i | 1.81 | i | -7.2 | i | nt | nt | nt
Cc1ccc(NC(=O)CSCC(=O)NCCc2ccccc2)cc1 | i | i | -0.39 | i | -10.1 | i | nt | nt | nt
